Laboratory results: ChEMBL document CHEMBL2150980 (Eur J Med Chem, 2012)

Assays:
[1] = target: T1, Alpha-1B adrenergic receptor (Homo sapiens, UniProt P35368); assay: Displacement of [3H]prazosin from human cloned alpha1B adrenoceptor expressed in CHO cell membranes after 30 mins by liquid scintillation counter
T1 sequence (P35368 whole entry): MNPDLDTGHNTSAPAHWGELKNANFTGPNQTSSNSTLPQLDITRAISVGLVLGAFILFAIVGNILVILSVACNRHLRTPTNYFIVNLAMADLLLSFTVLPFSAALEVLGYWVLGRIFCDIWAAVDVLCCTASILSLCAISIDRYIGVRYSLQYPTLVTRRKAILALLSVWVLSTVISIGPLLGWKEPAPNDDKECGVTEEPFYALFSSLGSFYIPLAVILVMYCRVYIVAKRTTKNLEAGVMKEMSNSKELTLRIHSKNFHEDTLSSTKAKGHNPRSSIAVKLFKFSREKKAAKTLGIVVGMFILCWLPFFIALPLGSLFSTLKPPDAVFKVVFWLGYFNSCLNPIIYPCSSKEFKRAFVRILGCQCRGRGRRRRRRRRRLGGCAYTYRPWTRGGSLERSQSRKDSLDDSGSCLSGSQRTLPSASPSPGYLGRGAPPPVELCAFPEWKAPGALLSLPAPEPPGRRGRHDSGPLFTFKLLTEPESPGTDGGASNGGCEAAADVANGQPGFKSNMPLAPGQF

[2] = target: T2, Alpha-1A adrenergic receptor (Rattus norvegicus, UniProt P43140); assay: Antagonist activity at alpha1A adrenoceptor in Sprague-Dawley rat prostatic vas deferens assessed as inhibition of noradrenaline-induced contractions after 30 mins; format: functional, tissue-based; details: read-out: pA2 (converted)
T2 sequence (P43140 whole entry): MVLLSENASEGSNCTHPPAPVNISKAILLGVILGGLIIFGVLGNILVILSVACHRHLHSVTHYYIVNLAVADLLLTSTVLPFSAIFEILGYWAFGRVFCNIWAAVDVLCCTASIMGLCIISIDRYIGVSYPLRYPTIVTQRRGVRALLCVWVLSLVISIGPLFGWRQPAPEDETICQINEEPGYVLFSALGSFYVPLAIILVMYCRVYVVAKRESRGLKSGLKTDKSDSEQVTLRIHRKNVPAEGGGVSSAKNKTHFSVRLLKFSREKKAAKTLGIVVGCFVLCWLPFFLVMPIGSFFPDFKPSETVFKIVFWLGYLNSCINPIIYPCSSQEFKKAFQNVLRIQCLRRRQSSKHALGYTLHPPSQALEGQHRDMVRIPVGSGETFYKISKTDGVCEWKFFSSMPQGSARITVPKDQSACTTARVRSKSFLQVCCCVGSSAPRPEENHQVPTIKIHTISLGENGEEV

[3] = target: T3, 5-hydroxytryptamine receptor 1A (Rattus norvegicus, UniProt P19327); assay: Displacement of [3H]-8-OH-DPAT from 5-HT1A receptor in rat hippocampal membranes after 30 mins by liquid scintillation counting; format: cell membranes, Hippocampus, Membrane
T3 sequence (P19327 whole entry): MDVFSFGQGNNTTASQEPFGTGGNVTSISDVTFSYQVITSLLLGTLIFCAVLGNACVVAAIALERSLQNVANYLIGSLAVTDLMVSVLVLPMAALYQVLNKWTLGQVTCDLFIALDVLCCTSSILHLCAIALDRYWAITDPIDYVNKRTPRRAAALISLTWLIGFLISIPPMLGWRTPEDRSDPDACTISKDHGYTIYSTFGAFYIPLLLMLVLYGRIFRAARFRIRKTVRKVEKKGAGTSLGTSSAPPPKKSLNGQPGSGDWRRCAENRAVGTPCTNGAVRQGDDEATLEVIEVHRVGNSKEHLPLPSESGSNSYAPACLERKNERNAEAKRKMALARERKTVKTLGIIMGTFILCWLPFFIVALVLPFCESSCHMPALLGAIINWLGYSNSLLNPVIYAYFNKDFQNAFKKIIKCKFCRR
Summary of the method: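 Crude rat hippocampal membranes in Tris-HCl 50 mM, pH 7.7, with pargyline and 4 mM CaCl2. […] Stopped by GF/B filtration, then scintillation counting. Ki from IC50 via Cheng–Prusoff; ≥3 experiments in triplicate.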

[4] = target: T2, Alpha-1A adrenergic receptor; assay: Antagonist activity at alpha1A adrenoceptor in Sprague-Dawley rat prostate assessed as inhibition of noradrenaline-induced contractions after 30 mins; format: functional, tissue-based, Prostate gland; details: read-out: pA2 (converted)
Summary of the method: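 Rat (200–250 g) prostatic strips, 8–10 mm × 1–2 mm, held at 2 g resting tension in modified Krebs (NaCl 118.0, KCl 4.7, CaCl2 2.5, MgSO4 1.18, NaHCO3 25.0, KH2PO4 1.18, glucose 5.5 mM).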

[5] = target: T4, Alpha-1B adrenergic receptor (Rattus norvegicus, UniProt P15823); assay: Antagonist activity at alpha1B adrenoceptor in Sprague-Dawley rat spleen assessed as inhibition of phenylephrine-induced contractions after 30 mins; format: functional, tissue-based; details: read-out: pA2 (converted)
T4 sequence (P15823 whole entry): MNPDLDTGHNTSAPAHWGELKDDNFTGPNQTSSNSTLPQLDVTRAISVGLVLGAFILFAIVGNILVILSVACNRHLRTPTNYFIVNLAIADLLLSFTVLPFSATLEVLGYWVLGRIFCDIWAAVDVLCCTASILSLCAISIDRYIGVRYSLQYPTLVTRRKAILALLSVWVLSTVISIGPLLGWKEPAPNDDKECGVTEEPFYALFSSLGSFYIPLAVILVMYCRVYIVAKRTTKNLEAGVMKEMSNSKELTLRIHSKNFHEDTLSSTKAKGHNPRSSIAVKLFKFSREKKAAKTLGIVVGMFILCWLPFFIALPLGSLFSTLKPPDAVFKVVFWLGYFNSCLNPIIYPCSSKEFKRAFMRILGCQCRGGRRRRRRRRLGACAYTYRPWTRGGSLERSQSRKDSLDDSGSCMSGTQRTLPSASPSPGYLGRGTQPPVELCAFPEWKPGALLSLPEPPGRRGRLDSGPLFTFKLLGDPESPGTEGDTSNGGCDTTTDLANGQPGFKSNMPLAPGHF

Ki [1]	Kb [2]	Ki [3]	Kb [4]	Kb [5]	Structure (SMILES)
30.9 nM	166 nM	1 nM	50.1 nM	15.8 nM	COc1cccc(OC)c1OCCNC[C@H]1COc2cccc(O)c2O1.Cl
2.75 nM	1.7 nM	0.851 nM	2.82 nM	0.263 nM	COc1cccc(OC)c1OCCNC[C@H]1COc2cccc(OC)c2O1.Cl
2.19 nM	0.275 nM	1.7 nM	0.912 nM	8.91 nM	COc1cccc(OC)c1OCCNC[C@H]1COc2cccc(Cl)c2O1.Cl
447 nM	53.7 nM	28.8 nM	39.8 nM	16.6 nM	COc1cccc(OC)c1OCCNC[C@H]1COc2c(OC)cccc2O1.Cl
2.4 nM	28.8 nM	1.41 nM	1.2 nM	2.75 nM	COc1cccc(OC)c1OCCNC[C@H]1COc2cccc(F)c2O1.Cl
